Where “and” joins values, the source holds several entries; their conditions need not be identical. Equal entries are not always repeated.
Columns and labels:
[1] = molecular target: T1, Fatty-acid amide hydrolase 1 (Mus musculus, UniProt O08914); experiment: Inhibitor affinity towards enzymes of class serine hydrolase was determined using biotin or fluorescent as radioligand (FP-biotin or FP-Rh)
T1 sequence (O08914 whole entry): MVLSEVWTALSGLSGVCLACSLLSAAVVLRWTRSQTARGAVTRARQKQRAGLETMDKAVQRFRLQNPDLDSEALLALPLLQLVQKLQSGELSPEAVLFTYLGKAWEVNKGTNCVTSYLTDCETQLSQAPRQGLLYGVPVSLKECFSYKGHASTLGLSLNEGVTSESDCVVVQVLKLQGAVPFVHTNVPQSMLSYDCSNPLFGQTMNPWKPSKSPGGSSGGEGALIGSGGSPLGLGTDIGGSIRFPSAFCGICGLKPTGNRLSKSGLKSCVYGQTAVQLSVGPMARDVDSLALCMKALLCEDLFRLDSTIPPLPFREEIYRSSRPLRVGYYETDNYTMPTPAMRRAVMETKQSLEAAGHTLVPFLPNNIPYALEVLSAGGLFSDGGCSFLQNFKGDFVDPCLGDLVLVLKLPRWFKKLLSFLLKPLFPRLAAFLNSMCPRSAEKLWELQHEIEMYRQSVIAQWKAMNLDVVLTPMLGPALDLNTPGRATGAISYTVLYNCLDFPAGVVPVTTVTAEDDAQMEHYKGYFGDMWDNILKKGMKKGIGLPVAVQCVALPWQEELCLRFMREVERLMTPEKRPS

[2] = molecular target: T2, Liver carboxylesterase 1 (Homo sapiens, UniProt P23141); experiment: Inhibitory concentration of triacylgylcerol hydrolase using FP-Rh radioligand
T2 sequence (P23141 whole entry): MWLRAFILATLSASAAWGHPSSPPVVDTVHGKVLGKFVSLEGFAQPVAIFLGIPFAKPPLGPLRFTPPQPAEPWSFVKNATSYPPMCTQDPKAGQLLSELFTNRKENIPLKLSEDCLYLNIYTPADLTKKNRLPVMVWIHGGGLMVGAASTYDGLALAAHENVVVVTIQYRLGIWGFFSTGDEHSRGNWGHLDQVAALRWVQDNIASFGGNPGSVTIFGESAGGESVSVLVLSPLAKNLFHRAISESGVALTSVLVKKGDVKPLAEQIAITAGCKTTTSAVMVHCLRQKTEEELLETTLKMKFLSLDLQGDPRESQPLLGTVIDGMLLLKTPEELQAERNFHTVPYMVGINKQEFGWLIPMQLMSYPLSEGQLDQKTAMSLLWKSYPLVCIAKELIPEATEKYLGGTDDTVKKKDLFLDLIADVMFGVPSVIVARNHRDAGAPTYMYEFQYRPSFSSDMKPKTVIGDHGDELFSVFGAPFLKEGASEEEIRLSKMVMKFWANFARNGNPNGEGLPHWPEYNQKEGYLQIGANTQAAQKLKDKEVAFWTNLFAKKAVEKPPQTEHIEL
Procedure, shortened: (§1)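 Competitive activity-based profiling of native membrane proteomes (brain, heart) with no purified enzyme or substrate. Proteome was incubated with rhodamine-tagged fluorophosphonate (FP-Rh) across systematically varied inhibitor concentrations under kinetically controlled conditions. Labeled serine hydrolases were resolved by SDS-PAGE and fluorescence-detected. Loss of band labeling gave IC50 for each enzyme.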

[3] = Concentration of 50% inhibition of KIAA1363 was determined using FP-Rh as radioligand; procedure, shortened: as §1
[4] = molecular target: T3, Fatty-acid amide hydrolase 1 (Homo sapiens, UniProt O00519); experiment: Inhibitory concentration of fatty acid amide hydrolase using FP-Rh radioligand; procedure, shortened: as §1
T3 sequence (O00519 whole entry): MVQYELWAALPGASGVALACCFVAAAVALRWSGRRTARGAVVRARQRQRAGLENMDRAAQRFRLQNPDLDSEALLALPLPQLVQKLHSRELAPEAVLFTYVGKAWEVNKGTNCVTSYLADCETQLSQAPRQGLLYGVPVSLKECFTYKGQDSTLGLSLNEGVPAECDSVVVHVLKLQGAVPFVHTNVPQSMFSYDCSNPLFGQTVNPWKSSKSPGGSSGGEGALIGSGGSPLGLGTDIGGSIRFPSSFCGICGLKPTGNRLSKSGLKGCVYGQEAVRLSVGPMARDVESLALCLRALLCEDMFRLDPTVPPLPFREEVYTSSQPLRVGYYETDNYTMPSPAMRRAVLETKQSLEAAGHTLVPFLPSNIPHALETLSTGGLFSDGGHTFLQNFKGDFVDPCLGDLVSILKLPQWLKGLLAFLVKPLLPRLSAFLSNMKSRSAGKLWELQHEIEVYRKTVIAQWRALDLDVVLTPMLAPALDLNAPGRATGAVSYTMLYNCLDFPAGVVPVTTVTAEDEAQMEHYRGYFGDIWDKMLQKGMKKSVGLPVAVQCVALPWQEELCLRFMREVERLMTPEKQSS

O=C(CCCCCc1ccccc1)c1nc2ncccc2o1
Ki [1]: 0.2 nM
IC50 [2]: 1 nM
IC50 [3]: 10 µM
IC50 [4]: 1 nM

O=C(CCCCCCCCc1ccccc1)c1ncc(-c2ccccn2)o1
Ki [1]: 7.8 nM
IC50 [2]: 6000 nM
IC50 [3]: > 100 µM
IC50 [4]: 30 nM

O=C(CCCCCCc1ccccc1)c1ncc(-c2ccccn2)o1
IC50 [3]: > 100 µM

O=C(CCCCCCCc1ccccc1)c1ncc(-c2ccccn2)o1
Ki [1]: 7.5 nM
IC50 [2]: 1000 nM
IC50 [3]: > 100 µM
IC50 [4]: 8 nM

O=C(CCCCCCc1ccccc1)c1nnc(-c2ccccc2)o1
Ki [1]: 2 nM

O=C(CCCCCCc1ccccc1)c1nnc(-c2ccccn2)o1
IC50 [2]: 140 nM
IC50 [3]: 90 µM
IC50 [4]: 1 nM

CCCCCCCC/C=C\CCCCCCCC(=O)c1nnc(-c2ccccn2)o1
Ki [1]: 3 nM
IC50 [2]: 20000 nM
IC50 [3]: > 100 µM
IC50 [4]: 4 nM

CCCCCCCC/C=C\CCCCCCCC(=O)c1nnco1
Ki [1]: 90 nM

O=C(CCCCCCCc1ccccc1)c1nnc(-c2ccco2)o1
Ki [1]: 0.29 nM

O=C(CCCCCCCc1ccccc1)c1nc2ncccc2o1
Ki [1]: 0.39 nM
IC50 [2]: 5 nM
IC50 [3]: 20 µM
IC50 [4]: 0.3 nM

O=C(CCCCCCc1ccccc1)c1nnc(-c2ccncc2)o1
Ki [1]: 1 nM
IC50 [2]: 30 nM
IC50 [3]: > 100 µM
IC50 [4]: 20 nM

O=C(CCCCCc1ccccc1)c1nnc(-c2cccnc2)o1
Ki [1]: 0.85 nM

O=C(CCCCCCCCc1ccccc1)c1nc2ncccc2o1
Ki [1]: 0.52 nM
IC50 [2]: 5 nM
IC50 [3]: 10 µM
IC50 [4]: 0.1 nM

O=C(CCCCCCCc1ccccc1)c1nnc(-c2ccccn2)o1
IC50 [2]: 200 nM
IC50 [3]: 60 µM
IC50 [4]: 0.6 nM

CCCCCCCC/C=C\CCCCCCCC(=O)c1nc2ccccc2o1
Ki [1]: 370 nM
IC50 [2]: 10000 nM
IC50 [3]: > 100 µM
IC50 [4]: 10000 nM

CCCCCCCC/C=C/CCCCCCCC(=O)C(F)(F)F
Ki [1]: 80 nM
IC50 [2]: 5000 nM
IC50 [3]: 1 µM
IC50 [4]: 5000 nM

CCCCCCCC/C=C\CCCCCCCC(=O)c1nc2ncccc2o1
Ki [1]: 2.3 nM
IC50 [2]: 1000 nM
IC50 [3]: 60 µM
IC50 [4]: 40 nM

O=C(CCCCCCc1ccccc1)c1nnc(-c2cccnc2)o1
Ki [1]: 1 nM
IC50 [2]: 100 nM
IC50 [3]: > 100 µM
IC50 [4]: 20 nM

O=C(CCCCCCCCc1ccccc1)c1nnc(-c2ccccn2)o1
Ki [1]: 0.85 nM and 0.83 nM
IC50 [2]: 500 nM
IC50 [3]: 3 µM
IC50 [4]: 0.8 nM

CCCCCCCC/C=C\CCCCCCCC(=O)c1nnc(-c2ccccc2)o1
Ki [1]: 16 nM
IC50 [2]: 20000 nM
IC50 [3]: > 100 µM
IC50 [4]: 200 nM

O=C(CCCCCc1ccccc1)c1nc2ccccc2o1
Ki [1]: 220 nM
IC50 [2]: 20 nM
IC50 [3]: > 100 µM
IC50 [4]: 10000 nM

O=C(CCCCCc1ccccc1)c1ncc(-c2ccccn2)o1
Ki [1]: 11 nM
IC50 [2]: 200 nM
IC50 [3]: > 100 µM
IC50 [4]: 100 nM

O=C(CCCCCCc1ccccc1)c1nc2ncccc2o1
Ki [1]: 0.28 nM
IC50 [2]: 3 nM
IC50 [3]: 20 µM
IC50 [4]: 0.3 nM

CCCCCCCC/C=C\CCCCCCCC(=O)c1ncco1
Ki [1]: 100 nM
IC50 [2]: 9000 nM
IC50 [3]: > 100 µM
IC50 [4]: 2000 nM

O=C(CCCCCc1ccccc1)C(F)(F)F
Ki [1]: 170 nM
IC50 [2]: 0.5 nM
IC50 [3]: 0.8 µM
IC50 [4]: 5000 nM

O=C(CCCCCc1ccccc1)c1nnc(-c2ccccn2)o1
IC50 [2]: 30 nM
IC50 [3]: 50 µM
IC50 [4]: 4 nM

CCCCCCCC/C=C\CCCCCCCC(=O)c1ncc(-c2ccccn2)o1
Ki [1]: 18 nM
IC50 [2]: 50000 nM
IC50 [3]: > 100 µM
IC50 [4]: 200 nM

CCCCCCCC/C=C\CCCCCCCC(=O)c1ncc(-c2ccccc2)o1
Ki [1]: 320 nM
IC50 [2]: 50000 nM
IC50 [3]: > 100 µM
IC50 [4]: 5000 nM

O=C(CCCCCCc1ccccc1)c1nnc(-c2ccco2)o1
Ki [1]: 0.56 nM

CCCCCCCCCCCCCCCCCC(=O)C(F)(F)F
Ki [1]: 240 nM
IC50 [2]: 4600 nM
IC50 [3]: 6.6 µM
IC50 [4]: 6400 nM

CCCCCCCCCC(=O)C(F)(F)F
Ki [1]: 130 nM
IC50 [2]: 10 nM
IC50 [3]: 0.4 µM
IC50 [4]: 10000 nM

CCCCCCCCCCCC(=O)C(F)(F)F
Ki [1]: 140 nM
IC50 [2]: 70 nM
IC50 [3]: 0.5 µM
IC50 [4]: 10000 nM

O=C(CCCCCCc1ccccc1)C(F)(F)F
Ki [1]: 100 nM
IC50 [2]: 1 nM
IC50 [3]: 0.2 µM
IC50 [4]: 5000 nM

O=C(CCCCCCCc1ccccc1)C(F)(F)F
Ki [1]: 25 nM
IC50 [2]: 5 nM
IC50 [3]: 0.2 µM
IC50 [4]: 2000 nM

CCCCCCCC(=O)C(F)(F)F
Ki [1]: 1200 nM
IC50 [2]: 2 nM
IC50 [3]: 1.5 µM
IC50 [4]: 30000 nM

Source: ChEMBL document CHEMBL1142011, “Discovery of an exceptionally potent and selective class of fatty acid amide hydrolase inhibitors enlisting proteome-wide selectivity screening: concurrent optimization of enzyme inhibitor potency and selectivity” (Bioorg Med Chem Lett, 2005)
